# Screening results deposited in PubChem BioAssay by The Scripps Research Institute Molecular Screening Center.
# A selection: hits, their analogues and other compounds. The true share with any hit is near 0.74%.
# ARFGAP1 inhibitor: inhibits rat ARF GTPase activating protein 1. Q62848. Arfgap1-stimulated ARF1 GTP hydrolysis, GDP FP detection. inhibition, % at 16.5 µM. actives 0.26% (n = 360,000). AID 651572;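 active = inhibition above a per-plate limit, mean inhibition of low control wells plus 3 SD, cut at about 25% in these data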;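 also: 0% = DMSO wells with enzyme and 100% = wells lacking Arfgap1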
# Target sequence (Q62848 1-136 limits assumed): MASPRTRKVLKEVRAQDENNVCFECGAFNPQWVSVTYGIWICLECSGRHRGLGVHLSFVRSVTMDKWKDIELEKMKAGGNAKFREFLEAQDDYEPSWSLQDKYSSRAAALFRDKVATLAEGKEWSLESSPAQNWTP
#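 system = rat Arfgap1 catalytic domain, aa 1-136 | technique = FP, GDP Alexa 633 tracer displaced from anti-GDP antibody, 620/688 nm | compound = one concentration, 16.5 µM, DMSO 1.26% | medium = HEPES-based buffer, pH 7.5 | timing = compound-enzyme preincubation 20 min, reaction 120 min, detection 60 min, 25 °C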
# ASAP1 inh: blocks human ASAP1-stimulated Arf1 GTP hydrolysis. Q9ULH1. GDP FP detection. inhibition, % at 16.5 µM. actives 0.19% (n = 360,000). AID 624377; in the data active = inhibition above about 25%;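 also: 0% = vehicle with enzyme and substrate and 100% = no enzyme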
# Tn7 DDE FP: DD(E)-Tn7 binding inhibition, primary FP screen; P02675; FP displacement of FITC-Tn7 peptide from fibrin DD(E); 0% = median of compound wells per plate; inhibition, % at 8.3 µM; actives 0.13% (n = 370,000); AID 720508;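 active = inhibition above the mean of compounds falling within the control limits plus 3 SD of them, cut at about 14% in these data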;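 also: 0% = plate median of compound wells and 100% = 10 µM Aha-Tn7 peptide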
#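 Measure: % inhibition scaled between sample-field median and high-control FP; Test system: human fibrin DD(E); Quantity: 2 µM final DD(E) protein; Doses: one dose, 8.3 µM nominal; Schedule: compound with protein 10 min, then 3 h after probe, room temperature; Detection: fluorescence polarization; Medium: Tris buffer with calcium and detergent, pH 7.8.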
# Tn6 DDE FP: DD(E)-Tn6 binding inhibition, primary FP screen; actives 0.21% (n = 370,000); Fibrin DD(E) TRITC-Tn6 fluorescence polarization displacement; P02675; inhibition, % at 8.3 µM;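 active = inhibition above a per-campaign cutoff: mean of compounds within control limits plus 3 SD, cut at about 15% in these data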;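 also: 0% = median of all compound wells on the plate and 100% = blocking peptide control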
# Tn6 DDE ctr: counter-screen for inhibitors of Tn6 peptide binding to fibrin DD(E). shares compounds with Tn6 DDE FP. TRITC-Tn6 fluorescence polarization displacement; 0% = median of compound wells, not DMSO. inhibition, % at 8.3 µM. actives 2% (n = 680);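 active = inhibition above the mean of test compounds lying between the control limits plus 3 SD of those, cut at about 14% in these data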;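 also: 0% = median of compound wells and 100% = wells with Aha-Tn7 blocking peptide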
# DDE Tn6 confirm: confirmation of inhibitors of Tn6 binding to human fibrin DD(E); shares compounds with Tn6 DDE FP; FP displacement of TRITC-Tn6 peptide from DD(E); 0% = per-plate median of test wells; inhibition, % at 8.3 µM; actives 10% (n = 680);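 active = inhibition above the mean of compounds lying within the control limits plus 3 SD, cut at about 16% in these data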;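 also: 100% = high control wells holding a competing inhibitor peptide at 10 µM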
# * hit, by the source's call; . = no result shown.
SMILES,ARFGAP1 inhibitor,ASAP1 inh,Tn7 DDE FP,Tn6 DDE FP,Tn6 DDE ctr,DDE Tn6 confirm
CCNc1ccccc1CP(=O)(c1ccccc1)c1ccccc1O (centres undefined),-6.6,-1.7,9.7,20.7*,4.1,-8.9
COC(=O)C1=C(C)N(Cc2ccccc2C(F)(F)F)C(=NCc2ccccc2)NC1c1ccc(F)cc1 (centres undefined),-2.4,-3.0,5.5,-2.4,.,.
c1cc(-c2ccoc2)n2ccnc2c1,6.2,0.7,8.0,23.1*,-6.8,-7.3
O=C(c1cc2ccccc2o1)N1CCCC1,-0.1,-6.6,2.4,16.6*,1.8,3.5
CCN1C=C(C(=O)OC)C(c2cccc(OC)c2OC)C(C(=O)OC)=C1,-3.6,8.1,11.9,17.1*,4.3,1.0
CC(=O)NC(Cc1ccccc1)C(=O)N1CCN(C(=O)c2cccs2)CC1 (centres undefined),-8.2,-4.6,1.1,17.0*,-8.8,-8.5
CCOC(=O)N(C)C[C@H]1OCc2cn(nn2)CCCC(=O)N([C@@H](C)CO)C[C@@H]1C,-4.6,1.2,5.1,8.5,.,.
Cc1c(C)n(C)c2ccc(C(=O)NCCCN3CCN(C)CC3)cc12,3.9,-0.9,-3.4,-2.1,.,.
Cc1cc(N2CCN(C(=O)OC(C)(C)C)C[C@H]2C)ccc1N1CCN(Cc2ccccc2)[C@@H](C)C1,18.6,-10.5,1.6,0.0,.,.
O=C(Cc1ccccc1)NC(NNc1ccccc1)(C(F)(F)F)C(F)(F)F,-2.5,10.3,-2.8,15.5*,14.1*,7.1
COC(=O)C1=C(C)N(Cc2ccc(Br)cc2)C(=S)NC1c1ccccc1 (centres undefined),6.0,-7.0,6.4,3.2,.,.
Cc1ccc(Cl)cc1NC(=O)CN1C(=O)COc2ccc(S(=O)(=O)N3CCOCC3)cc21,1.3,-10.2,5.7,16.0*,0.7,-2.9
COC(=O)C1=C(C)N(Cc2ccccc2C(F)(F)F)C(=NCc2ccc(OC)cc2)NC1c1cccc(F)c1 (centres undefined),-0.6,-11.0,3.0,6.0,.,.
COC(=O)CCC(=O)OC1(C)C(=O)C=C2C=C(C3CC3)N(C3CCCC3)C=C2C1=O (centres undefined),7.7,1.4,-6.6,20.0*,-5.7,-9.5
COc1cccc(C2SCC(=O)N2c2ccc(C)cc2)c1OC (centres undefined),-2.3,1.6,-3.4,2.4,.,.
CCOc1ccc2noc3c2c1C(=O)c1ccccc1-3,12.8,13.8,-9.4,41.1*,53.3*,10.4
O=C(O)c1ccccc1Sc1c([N+](=O)[O-])cc(C(F)(F)F)cc1[N+](=O)[O-],-3.0,-1.7,12.1,34.7*,-0.4,-0.3
C=CCCC1CN(Cc2ccc(OC)cc2)S(=O)(=O)c2c(Oc3cc(C)c(C)c(C)c3)cccc2O1 (centres undefined),0.6,9.3,-1.5,0.6,.,.
O=C(CSc1nnc(SCc2cccc3ccccc23)s1)Nc1ccc(S(=O)(=O)Nc2nccs2)cc1,.,.,-1.5,21.7*,7.1,16.6*
O=C(Nc1cccc(-c2cnc3ccccc3n2)c1)c1ccco1,2.3,0.2,-2.8,4.0,.,.
O=C(CSC1CCc2ccccc21)NN=Cc1ccco1 (centres undefined),-9.4,3.2,2.5,7.8,.,.
CC(=O)c1cccc(OCc2cc(C(=O)N3C[C@@H](C)O[C@@H](C)C3)no2)c1,-10.2,4.8,2.7,19.6*,8.4,3.5
Cc1ccc2nc(SCC(=O)NC3CCCCC3)nc(=O)n2c1,10.5,-5.8,0.5,2.0,.,.
COC(=O)c1cc2c(c3c4ccccc4n(S(=O)(=O)c4cccc(C)c4)c13)C(=O)N(Cc1ccccc1OC)C2,-7.0,5.5,8.7,1.9,.,.
O=C(Nc1nccs1)c1ccc(-c2ccc(Cl)cc2Cl)o1,-12.0,-4.9,1.2,-7.8,.,.
CC(=O)Nc1ccc(/C=C/c2ccc3cccc([N+](=O)[O-])c3n2)cc1,6.1,17.0,8.2,18.2*,5.9,7.4
COC(=O)C1=C(C)N(C)C(=NCc2ccccc2C(F)(F)F)NC1c1cccc(F)c1 (centres undefined),-5.8,1.1,-7.1,-9.7,.,.
CCOC(=O)C(CNc1ccc(O)cc1)NC(=O)c1ccccc1 (centres undefined),-5.5,-14.1,1.1,65.7*,7.9,9.8
CN(C)c1ccc(/C=C/C=C2/SC(=S)N(c3ccccc3)C2=O)cc1,8.3,20.3,-1.5,31.0*,7.1,58.8*
